# According to the M2OR odorant receptor database:
# How the values were obtained:
# Conditions in all cases: stereoisomer not certain
# UniProt Q924H8 = target: T1, UniProt Q924H8
# T1 sequence (whole entry): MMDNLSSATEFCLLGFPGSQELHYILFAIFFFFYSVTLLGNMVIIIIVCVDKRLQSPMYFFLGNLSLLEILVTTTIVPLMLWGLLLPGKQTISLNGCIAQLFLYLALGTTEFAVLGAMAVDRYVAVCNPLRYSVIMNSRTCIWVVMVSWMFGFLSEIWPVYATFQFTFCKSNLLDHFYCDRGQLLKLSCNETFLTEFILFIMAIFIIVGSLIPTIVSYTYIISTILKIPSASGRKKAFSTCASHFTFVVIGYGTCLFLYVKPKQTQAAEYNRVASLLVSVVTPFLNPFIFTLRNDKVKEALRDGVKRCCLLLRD
# How it was run: (§1)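 Each receptor–molecule pair is labelled responsive or non-responsive (inactive) according to whether the original authors judged the measured signal statistically different from baseline. The data were taken from the main text and supplementary material of published papers and checked for typos and inconsistencies. Assay methods differed by source, with transient luciferase assays in mammalian cell lines being common.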
# UniProt Q924X8 = target: T2, UniProt Q924X8
# T2 sequence (whole entry): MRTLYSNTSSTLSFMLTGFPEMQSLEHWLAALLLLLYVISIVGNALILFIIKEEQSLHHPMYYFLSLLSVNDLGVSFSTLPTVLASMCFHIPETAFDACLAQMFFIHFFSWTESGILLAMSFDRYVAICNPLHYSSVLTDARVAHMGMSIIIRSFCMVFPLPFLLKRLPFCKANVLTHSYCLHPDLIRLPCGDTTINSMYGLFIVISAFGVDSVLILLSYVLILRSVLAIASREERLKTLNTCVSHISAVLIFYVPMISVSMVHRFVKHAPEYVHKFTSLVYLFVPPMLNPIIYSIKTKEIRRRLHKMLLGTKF
# How it was run: as §1
# UniProt Q99NH4 = target: T3, UniProt Q99NH4
# T3 sequence (whole entry): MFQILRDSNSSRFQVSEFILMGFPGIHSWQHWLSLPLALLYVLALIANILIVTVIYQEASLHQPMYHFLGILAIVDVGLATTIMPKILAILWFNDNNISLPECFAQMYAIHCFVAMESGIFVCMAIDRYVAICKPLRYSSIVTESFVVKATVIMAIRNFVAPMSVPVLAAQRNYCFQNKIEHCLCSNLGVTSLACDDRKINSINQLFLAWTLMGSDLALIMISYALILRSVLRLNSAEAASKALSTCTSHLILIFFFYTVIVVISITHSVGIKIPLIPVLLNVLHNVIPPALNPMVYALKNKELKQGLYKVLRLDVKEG
# How it was run: as §1
# UniProt Q9EPN9 = target: T4, UniProt Q9EPN9
# T4 sequence (whole entry): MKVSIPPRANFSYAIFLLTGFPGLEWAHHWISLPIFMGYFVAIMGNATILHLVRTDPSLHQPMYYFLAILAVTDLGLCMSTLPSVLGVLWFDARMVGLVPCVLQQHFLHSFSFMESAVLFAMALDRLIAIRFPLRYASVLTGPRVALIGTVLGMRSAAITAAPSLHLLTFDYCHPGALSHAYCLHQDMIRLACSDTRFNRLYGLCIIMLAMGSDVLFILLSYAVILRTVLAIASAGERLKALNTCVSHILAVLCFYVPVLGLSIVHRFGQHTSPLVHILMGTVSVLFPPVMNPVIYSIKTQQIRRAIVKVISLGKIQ
# How it was run: as §1
# UniProt Q9R0K2 = target: UniProt Q9R0K2
# Sequence of UniProt Q9R0K2 (Q9R0K2 as listed by the source): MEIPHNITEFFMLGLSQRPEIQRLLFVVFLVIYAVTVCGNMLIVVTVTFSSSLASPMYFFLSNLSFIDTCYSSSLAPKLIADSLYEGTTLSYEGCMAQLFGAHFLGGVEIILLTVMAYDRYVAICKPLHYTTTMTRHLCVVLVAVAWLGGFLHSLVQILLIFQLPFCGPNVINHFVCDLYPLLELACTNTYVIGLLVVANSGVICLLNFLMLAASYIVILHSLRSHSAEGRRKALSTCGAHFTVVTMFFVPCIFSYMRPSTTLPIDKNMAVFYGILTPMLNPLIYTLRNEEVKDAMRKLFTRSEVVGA
# How it was run: as §1
# UniProt Q9WU86 = target: T5, UniProt Q9WU86
# T5 sequence (whole entry): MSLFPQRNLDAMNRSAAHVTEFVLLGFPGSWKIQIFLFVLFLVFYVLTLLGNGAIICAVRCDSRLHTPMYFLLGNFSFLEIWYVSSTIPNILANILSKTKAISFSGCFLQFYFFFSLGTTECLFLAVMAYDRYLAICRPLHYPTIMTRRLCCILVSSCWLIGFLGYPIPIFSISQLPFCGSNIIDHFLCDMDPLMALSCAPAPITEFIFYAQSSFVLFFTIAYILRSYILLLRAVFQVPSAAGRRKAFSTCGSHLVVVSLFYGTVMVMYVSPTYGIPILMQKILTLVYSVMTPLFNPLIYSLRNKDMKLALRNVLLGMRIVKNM
# How it was run: as §1
# UniProt Q9WU94 = target: T6, UniProt Q9WU94
# T6 sequence (whole entry): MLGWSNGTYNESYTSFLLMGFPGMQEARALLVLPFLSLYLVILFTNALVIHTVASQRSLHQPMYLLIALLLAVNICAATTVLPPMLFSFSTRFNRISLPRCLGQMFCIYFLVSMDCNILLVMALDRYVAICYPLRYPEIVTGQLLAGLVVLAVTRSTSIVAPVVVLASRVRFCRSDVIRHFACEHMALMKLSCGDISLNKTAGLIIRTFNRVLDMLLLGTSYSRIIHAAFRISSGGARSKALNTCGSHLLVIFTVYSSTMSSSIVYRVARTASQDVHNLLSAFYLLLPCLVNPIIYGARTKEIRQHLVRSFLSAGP
# How it was run: as §1
# UniProt Q9WVD7 = target: T7, UniProt Q9WVD7
# T7 sequence (whole entry): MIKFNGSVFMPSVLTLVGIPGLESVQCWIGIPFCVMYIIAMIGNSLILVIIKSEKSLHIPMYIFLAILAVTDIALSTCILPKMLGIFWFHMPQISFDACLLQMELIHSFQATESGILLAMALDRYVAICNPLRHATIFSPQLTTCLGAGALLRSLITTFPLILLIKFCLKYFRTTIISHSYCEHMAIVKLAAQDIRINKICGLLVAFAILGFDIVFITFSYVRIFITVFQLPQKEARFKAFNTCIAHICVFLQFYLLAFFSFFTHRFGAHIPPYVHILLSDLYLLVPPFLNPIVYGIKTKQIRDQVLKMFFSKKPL
# How it was run: as §1
# 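Further: active if original authors judged signal statistically different from baseline.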
smiles,measurement,setting,value
CCCCCCCCC(=O)O,odorant receptor agonist call,UniProt Q924H8,inactive
same,odorant receptor agonist call,UniProt Q924X8,inactive
same,odorant receptor agonist call,UniProt Q99NH4,active
same,odorant receptor agonist call,UniProt Q9EPN9,inactive
same,odorant receptor agonist call,UniProt Q9R0K2,inactive
same,odorant receptor agonist call,UniProt Q9WU86,inactive
same,odorant receptor agonist call,UniProt Q9WU94,inactive
same,odorant receptor agonist call,UniProt Q9WVD7,active
CCCCC=O,odorant receptor agonist call,UniProt Q924H8,inactive
same,odorant receptor agonist call,UniProt Q99NH4,inactive
same,odorant receptor agonist call,UniProt Q9WU94,inactive
CCCCCCOC(C)=O,odorant receptor agonist call,UniProt Q924H8,inactive
same,odorant receptor agonist call,UniProt Q9EPN9,inactive
same,odorant receptor agonist call,UniProt Q9R0K2,inactive
same,odorant receptor agonist call,UniProt Q9WU86,inactive
CCCCCC=O,odorant receptor agonist call,UniProt Q924H8,inactive
same,odorant receptor agonist call,UniProt Q99NH4,inactive
same,odorant receptor agonist call,UniProt Q9EPN9,inactive
same,odorant receptor agonist call,UniProt Q9R0K2,inactive
same,odorant receptor agonist call,UniProt Q9WU86,inactive
CCCCCCCCOC=O,odorant receptor agonist call,UniProt Q924H8,inactive
CCCCCCC=CC=O,odorant receptor agonist call,UniProt Q924H8,inactive
CCCCCCC(C)=O,odorant receptor agonist call,UniProt Q924H8,inactive
same,odorant receptor agonist call,UniProt Q9EPN9,inactive
same,odorant receptor agonist call,UniProt Q9R0K2,inactive
same,odorant receptor agonist call,UniProt Q9WU86,inactive
CC(=O)Oc1ccccc1,odorant receptor agonist call,UniProt Q924H8,inactive
same,odorant receptor agonist call,UniProt Q9EPN9,inactive
same,odorant receptor agonist call,UniProt Q9R0K2,inactive
same,odorant receptor agonist call,UniProt Q9WU86,active
O=C([O-])CCCC(=O)[O-].[H+].[H+],odorant receptor agonist call,UniProt Q99NH4,inactive
CCCCOC(=O)CCC,odorant receptor agonist call,UniProt Q9WU94,inactive
CCCCC(=O)CC,odorant receptor agonist call,UniProt Q924H8,inactive
same,odorant receptor agonist call,UniProt Q9EPN9,inactive
same,odorant receptor agonist call,UniProt Q9R0K2,inactive
same,odorant receptor agonist call,UniProt Q9WU86,inactive
CCCCCC(=O)CC,odorant receptor agonist call,UniProt Q924H8,inactive
same,odorant receptor agonist call,UniProt Q9EPN9,inactive
same,odorant receptor agonist call,UniProt Q9R0K2,inactive
same,odorant receptor agonist call,UniProt Q9WU86,inactive
